Values after ≈ are worked out from the molar mass of the structure shown.
How the values were obtained:
Escherichia coli [1] = assay: Antimicrobial activity against Escherichia coli DH10B harboring beta-lactamase KPC-2 T237H mutant by agar dilution method; type: functional; conditions: K-12 DH10B
Procedure, shortened: (§1)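 LB agar dilution MICs followed CLSI criteria, with inocula applied by Steers replicator. […] Piperacillin-tazobactam was tested at an 8:1 ratio. Wild-type and mutant blaKPC-2 were carried on pBC SK(+), or wild type on pBR322-catI, in E. coli DH10B.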

Klebsiella pneumoniae [2] = assay: Activity of Klebsiella pneumoniae 1534 beta-lactamase KPC-2 T237S mutant by spectrophotometric analysis
Procedure, shortened: (§2)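 Purified KPC-2 variant enzymes (periplasmic lysate from E. coli, preparative isoelectric focusing). Hydrolysis followed by diode-array spectrophotometry in 10 mM PBS, pH 7.4, room temperature. Enzyme at 10 nM with substrate in molar excess for pseudo-first-order conditions. Vmax and Km came from a nonlinear least-squares Michaelis-Menten fit.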

Escherichia coli [3] = assay: Antimicrobial activity against Escherichia coli DH10B harboring beta-lactamase KPC-2 T237P mutant by agar dilution method; type: functional; conditions: K-12 DH10B; procedure, shortened: as §1
Escherichia coli [4] = assay: Antimicrobial activity against Escherichia coli DH10B harboring beta-lactamase KPC-2 T237W mutant by agar dilution method; type: functional; conditions: K-12 DH10B; procedure, shortened: as §1
Escherichia coli [5] = assay: Antimicrobial activity against Escherichia coli DH10B harboring beta-lactamase KPC-2 T237K mutant by agar dilution method; type: functional; conditions: K-12 DH10B; procedure, shortened: as §1
Escherichia coli [6] = assay: Antimicrobial activity against Escherichia coli DH10B harboring beta-lactamase KPC-2 T237I mutant by agar dilution method; type: functional; conditions: K-12 DH10B; procedure, shortened: as §1
Klebsiella pneumoniae [7] = assay: Ratio of Kcat/Km for Klebsiella pneumoniae 1534 beta-lactamase KPC-2 T237A mutant by spectrophotometric analysis; procedure, shortened: as §2
Escherichia coli [8] = assay: Antimicrobial activity against Escherichia coli DH10B harboring plasmid pBC SK(+) carrying wild type beta-lactamase KPC-2 by agar dilution method; type: functional; conditions: K-12 DH10B; procedure, shortened: as §1
Escherichia coli [9] = assay: Antimicrobial activity against Escherichia coli DH10B harboring beta-lactamase KPC-2 T237D mutant by agar dilution method; type: functional; conditions: K-12 DH10B; procedure, shortened: as §1
Escherichia coli [10] = assay: Antimicrobial activity against Escherichia coli DH10B harboring beta-lactamase KPC-2 T237F mutant by agar dilution method; type: functional; conditions: K-12 DH10B; procedure, shortened: as §1
Escherichia coli [11] = assay: Antimicrobial activity against Escherichia coli DH10B harboring beta-lactamase KPC-2 T237C mutant by agar dilution method; type: functional; conditions: K-12 DH10B; procedure, shortened: as §1
Klebsiella pneumoniae [12] = assay: Ratio of Kcat/Km for Klebsiella pneumoniae 1534 beta-lactamase KPC-2 T237S mutant by spectrophotometric analysis; procedure, shortened: as §2
Escherichia coli [13] = assay: Antimicrobial activity against Escherichia coli DH10B harboring plasmid pBR322-catI carrying beta-lactamase KPC-2 by agar dilution method; type: functional; conditions: K-12 DH10B; procedure, shortened: as §1
Escherichia coli [14] = assay: Antimicrobial activity against Escherichia coli DH10B by agar dilution method; type: functional; conditions: K-12 DH10B; procedure, shortened: as §1
Escherichia coli [15] = assay: Antimicrobial activity against Escherichia coli DH10B harboring beta-lactamase KPC-2 T237M mutant by agar dilution method; type: functional; conditions: K-12 DH10B; procedure, shortened: as §1
Escherichia coli [16] = assay: Antimicrobial activity against Escherichia coli DH10B harboring beta-lactamase KPC-2 T237L mutant by agar dilution method; type: functional; conditions: K-12 DH10B; procedure, shortened: as §1
Escherichia coli [17] = assay: Antimicrobial activity against Escherichia coli DH10B harboring plasmid […] by agar dilution method; type: functional; conditions: K-12 DH10B; procedure, shortened: as §1
Escherichia coli [18] = assay: Antimicrobial activity against Escherichia coli DH10B harboring beta-lactamase KPC-2 T237G mutant by agar dilution method; type: functional; conditions: K-12 DH10B; procedure, shortened: as §1
Escherichia coli [19] = assay: Antimicrobial activity against Escherichia coli DH10B harboring beta-lactamase KPC-2 T237R mutant by agar dilution method; type: functional; conditions: K-12 DH10B; procedure, shortened: as §1
Klebsiella pneumoniae [20] = assay: Selectivity index, Ratio of Kcat/Km for Klebsiella pneumoniae 1534 beta-lactamase KPC-2 T237S mutant to ratio of Kcat/Km for Klebsiella pneumoniae 1534 beta-lactamase KPC-2 by spectrophotometric analysis
Procedure, shortened: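 Kinetics used purified enzymes in 10 mM PBS, pH 7.4, room temperature, with 10 nM enzyme and substrate in excess. Km and Vmax came from a Michaelis-Menten fit. kcat/Km of the variant was compared with wild type as ΔΔG = −RT ln of the kcat/Km ratio.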

Klebsiella pneumoniae [21] = assay: Activity of Klebsiella pneumoniae 1534 beta-lactamase KPC-2 T237A mutant by spectrophotometric analysis; procedure, shortened: as §2
Escherichia coli [22] = assay: Antimicrobial activity against Escherichia coli DH10B harboring beta-lactamase KPC-2 T237V mutant by agar dilution method; type: functional; conditions: K-12 DH10B; procedure, shortened: as §1
Escherichia coli [23] = assay: Antimicrobial activity against Escherichia coli DH10B harboring beta-lactamase KPC-2 T237Q mutant by agar dilution method; type: functional; conditions: K-12 DH10B; procedure, shortened: as §1
Escherichia coli [24] = assay: Antimicrobial activity against Escherichia coli DH10B harboring beta-lactamase KPC-2 T237S mutant by agar dilution method; type: functional; conditions: K-12 DH10B; procedure, shortened: as §1
Klebsiella pneumoniae [25] = assay: Antimicrobial activity against Klebsiella pneumoniae 1534 expressing beta-lactamase KPC-2 by agar dilution method; type: functional
Procedure, shortened: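 MICs were determined by LB agar dilution following CLSI criteria, with a Steers replicator. […] Piperacillin-tazobactam was kept at an 8:1 ratio.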

Escherichia coli [26] = assay: Antimicrobial activity against Escherichia coli DH10B harboring beta-lactamase KPC-2 T237A mutant by agar dilution method; type: functional; conditions: K-12 DH10B; procedure, shortened: as §1
Escherichia coli [27] = assay: Antimicrobial activity against Escherichia coli DH10B harboring beta-lactamase KPC-2 T237Y mutant by agar dilution method; type: functional; conditions: K-12 DH10B; procedure, shortened: as §1
Escherichia coli [28] = assay: Antimicrobial activity against Escherichia coli DH10B harboring beta-lactamase KPC-2 T237E mutant by agar dilution method; type: functional; conditions: K-12 DH10B; procedure, shortened: as §1
Escherichia coli [29] = assay: Antimicrobial activity against Escherichia coli DH10B harboring beta-lactamase KPC-2 T237N mutant by agar dilution method; type: functional; conditions: K-12 DH10B; procedure, shortened: as §1
Klebsiella pneumoniae [30] = assay: Ratio of Ki for Klebsiella pneumoniae 1534 beta-lactamase KPC-2 T237S mutant to Ki for Klebsiella pneumoniae wild type beta-lactamase KPC-2 by competitive assay
Procedure, shortened: (§3)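 Direct competition assay at steady state with purified enzyme at 10 nM. Inhibitor was varied from 5 μM to 5 mM, with nitrocefin 100 μM final as reporter substrate. 1/v0 was plotted against [I], and Ki(observed) was taken as y-intercept divided by slope. This was corrected by 1 + [S]/Km(nitrocefin).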

[31] = Inhibition of Klebsiella pneumoniae 1534 beta-lactamase KPC-2 T237A mutant by competitive assay; procedure, shortened: as §3
Klebsiella pneumoniae [32] = assay: Ratio of Ki for Klebsiella pneumoniae 1534 beta-lactamase KPC-2 T237A mutant to Ki for wild type Klebsiella pneumoniae beta-lactamase KPC-2 by competitive assay
[33] = Inhibition of Klebsiella pneumoniae 1534 beta-lactamase KPC-2 T237S mutant by competitive assay; procedure, shortened: as §3

**Q.** Which MIC (Escherichia coli [1]) does the source give for CC(=O)OCC1=C(C(=O)O)N2C(=O)[C@@H](NC(=O)Cc3cccs3)[C@H]2SC1 [CEPHALOTHIN] here?
**A.** The MIC was 16 µg/mL (≈ 40.4 µM).

**Q.** And the Km (Klebsiella pneumoniae [2])?
**A.** Its Km is 18 µM.

**Q.** What about the kcat (Klebsiella pneumoniae [2]) of the same compound?
**A.** Its kcat is 65 s⁻¹.

**Q.** And the MIC (Escherichia coli [3])?
**A.** Its MIC is 2 µg/mL (≈ 5.04 µM).

**Q.** And the MIC (Escherichia coli [4])?
**A.** Its MIC is 32 µg/mL (≈ 80.7 µM).

**Q.** What about the MIC (Escherichia coli [5]) of the same compound?
**A.** Its MIC is 4 µg/mL (≈ 10.1 µM).

**Q.** And the MIC (Escherichia coli [6])?
**A.** Its MIC is 4 µg/mL (≈ 10.1 µM).

**Q.** And the kcat/Km (Klebsiella pneumoniae [7])?
**A.** The kcat/Km was 900000 M⁻¹ s⁻¹.

**Q.** And the MIC (Escherichia coli [8])?
**A.** Its MIC is 256 µg/mL (≈ 646 µM).

**Q.** And the MIC (Escherichia coli [9])?
**A.** Its MIC is 4 µg/mL (≈ 10.1 µM).

**Q.** And the MIC (Escherichia coli [10])?
**A.** The MIC was 4 µg/mL (≈ 10.1 µM).

**Q.** What about the MIC (Escherichia coli [11]) of the same compound?
**A.** The MIC was 4 µg/mL (≈ 10.1 µM).

**Q.** What about the kcat/Km (Klebsiella pneumoniae [12]) of the same compound?
**A.** Its kcat/Km is 3.6e+06 M⁻¹ s⁻¹.

**Q.** And the MIC (Escherichia coli [13])?
**A.** The MIC was 512 µg/mL (≈ 1290 µM).

**Q.** And the MIC (Escherichia coli [14])?
**A.** The MIC was 4 µg/mL (≈ 10.1 µM).

**Q.** And the MIC (Escherichia coli [15])?
**A.** The MIC was 16 µg/mL (≈ 40.4 µM).

**Q.** And the MIC (Escherichia coli [16])?
**A.** Its MIC is 8 µg/mL (≈ 20.2 µM).

**Q.** And the MIC (Escherichia coli [17])?
**A.** Its MIC is 4 µg/mL (≈ 10.1 µM).

**Q.** What about the MIC (Escherichia coli [18]) of the same compound?
**A.** Its MIC is 4 µg/mL (≈ 10.1 µM).

**Q.** And the MIC (Escherichia coli [19])?
**A.** The MIC was 4 µg/mL (≈ 10.1 µM).

**Q.** And the fold change (FC) (Klebsiella pneumoniae [20])?
**A.** Its fold change (FC) is 2.7.

**Q.** And the Km (Klebsiella pneumoniae [21])?
**A.** The Km was 30 µM.

**Q.** And the kcat (Klebsiella pneumoniae [21])?
**A.** Its kcat is 26 s⁻¹.

**Q.** And the MIC (Escherichia coli [22])?
**A.** Its MIC is 8 µg/mL (≈ 20.2 µM).

**Q.** And the MIC (Escherichia coli [23])?
**A.** Its MIC is 16 µg/mL (≈ 40.4 µM).

**Q.** And the MIC (Escherichia coli [24])?
**A.** The MIC was 256 µg/mL (≈ 646 µM).

**Q.** And the MIC (Klebsiella pneumoniae [25])?
**A.** The MIC was 1020 µg/mL (≈ 2580 µM).

**Q.** And the MIC (Escherichia coli [26])?
**A.** Its MIC is 32 µg/mL (≈ 80.7 µM).

**Q.** What about the MIC (Escherichia coli [27]) of the same compound?
**A.** Its MIC is 16 µg/mL (≈ 40.4 µM).

**Q.** And the MIC (Escherichia coli [28])?
**A.** Its MIC is 4 µg/mL (≈ 10.1 µM).

**Q.** What about the MIC (Escherichia coli [29]) of the same compound?
**A.** Its MIC is 4 µg/mL (≈ 10.1 µM).

**Q.** Which fold change (FC) (Klebsiella pneumoniae [30]) does the source give for O=C(O)[C@H]1/C(=C/CO)O[C@@H]2CC(=O)N21 [CLAVULANIC ACID] here?
**A.** Its fold change (FC) is 1.7.

**Q.** And the Ki [31]?
**A.** Its Ki is 55 µM.

**Q.** What about the fold change (FC) (Klebsiella pneumoniae [32]) of the same compound?
**A.** The fold change (FC) was 5.

**Q.** And the Ki [33]?
**A.** Its Ki is 13 µM.

**Q.** For CC1(C)[C@H](C(=O)O)N2C(=O)C[C@H]2S1(=O)=O [SULBACTAM], which fold change (FC) (Klebsiella pneumoniae [30]) is on record?
**A.** The fold change (FC) was 1.7.

**Q.** And the Ki [31]?
**A.** Its Ki is 703 µM.

**Q.** And the fold change (FC) (Klebsiella pneumoniae [32])?
**A.** Its fold change (FC) is 4.2.

**Q.** And the Ki [33]?
**A.** The Ki was 97 µM.
